# In the RNAGym collection of RNA variant scans (doi:10.1038/s41586-018-0170-7):
# B1: tRNA (parent)
# chain: GUUCCGUUGGCGUAAUGGUAACGCGUCUCCCUCCUAAGGAGAAGACUGCGGGUUCGAGUCCCGUACGGAACG
# Variants of: B1
# Test: yeast fitness, log relative to wild type (ln ratio); higher = fitter; tRNA-Arg(CCU), competitive growth, 37 C, 1 M NaCl
# Method in brief: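 Genotype fitness is expressed as the natural log of its generations over those of the wild type. Each pool of the tRNA-Arg(CCU) variant library, carried on a HIS3 centromeric plasmid in BY4742 lacking the chromosomal gene, came from one of two independent transformations and grew 4 generations in SC-HIS at 30 °C before ~6.5 generations (~26.5 h) in SC-HIS 1M NaCl at 37 °C. Generation numbers used OD-scaled log2 output/input frequencies from 125 bp paired-end Illumina sequencing, combined across replicates by inverse-variance weighting.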
row,Variant,yeast fitness (ln)
1,U2C G6U C46U,-0.0289
2,G1A U2G G6A C27U A43C C46U C66U A70U,-0.226
3,U2G G6A C27U A43C C66U A70G C71U,-0.29
4,G1A U2G G6U C46U A69G A70U,-0.211
5,U2C G6U C27U A43C C46U C66A A69G A70G C71U,-0.0738
6,G1A U2G G6A A43C C66A A69G A70G C71U,-0.253
7,G1A U2G G6A A43C C46U C66U A70G,-0.181
8,U2C A43C C46U A69G A70G,-0.0147
9,C27U A43C C66A A70U C71U,-0.347
10,U2C C27U C46U C66A A69G A70G C71U,-0.106
11,C27U C71U,-0.0403
12,G1A G6U C46U C66U A69G A70U,-0.251
13,G1A G6A C27U C46U C66U A69G A70G C71U,-0.698
14,G1A U2G G6U C27U A43C C66U A69G A70U,-0.611
15,G1A U2G C46U A70U C71U,0.00364
16,U2C G6U A43C A70G C71U,-0.185
17,U2C A70U,-0.0103
18,G1A U2C G6U C46U C66A A70G C71U,-0.0251
19,U2C C27U C46U C66U A69G A70U,-0.137
20,U2C G6U C46U C66U A69G C71U,-0.221
21,G1A U2G G6A C27U A43C C46U C66A C71U,-0.323

row,Variant,yeast fitness (ln)
1,G1A C27U C46U A70G,-0.175
2,U2C G6A C27U A43C C66U A70G,-0.0396
3,U2G G6A C66A A70G C71U,-0.17
4,G1A G6A A43C C46U A70G C71U,-0.214
5,C27U A43C C66A A69G A70U,-0.289
6,G1A U2G G6U C27U A43C C46U C66U A70G,-0.564
7,G1A U2G G6A C66U A70U,-0.319
8,U2C A43C C46U C66A A70G,-0.058
9,U2G G6U C46U C66U A69G A70G C71U,-0.231
10,U2C C66A A70U C71U,-0.0799
11,G6U C27U A43C C46U C66U A69G A70U C71U,-0.535
12,G1A U2G C27U A43C,-0.182
13,U2G G6U C46U C71U,-0.134
14,U2G G6U C66U,-0.0894
15,G1A U2G C66U,-0.159
16,U2C C46U C66U A70G C71U,-0.00524
17,U2C G6A C46U A69G A70G,-0.0375
18,U2G A43C C46U C66U A69G A70U,-0.172
19,G1A U2C C27U A43C,-0.0395
20,G1A C27U A43C C66U A70U C71U,-0.51
21,C27U C66A A70G C71U,-0.194

row,Variant,yeast fitness (ln)
1,G1A C27U A43C C46U C66A C71U,-0.231
2,G6A C27U A43C C46U C66U A70G,-0.193
3,G1A U2C G6U C27U A43C C46U C66U A69G A70U,-0.472
4,G1A U2C G6A C27U C46U C66U A70G C71U,-0.00474
5,U2C C27U A43C C66U A69G C71U,-0.388
6,G1A U2C C27U A43C C46U A70U C71U,-0.221
7,U2C G6U A43C C46U A69G C71U,-0.17
8,G1A G6A C27U C66A C71U,-0.224
9,G1A U2C C27U A43C C46U A69G A70U,-0.0492
10,G6A C27U A43C C66U C71U,-0.264
11,G1A U2G C66U A70G C71U,-0.187
12,A43C C66A C71U,-0.117
13,G1A G6A C66A A69G A70G C71U,-0.194
14,G6U C46U A70G,-0.284
15,G1A G6U C46U C66U,-0.0919
16,G1A U2G A70G C71U,-0.212
17,U2C C46U C66A A70G,-0.0556
18,G1A U2C A43C C46U,-0.00932
19,G6A A43C C46U C66U A69G A70U,-0.159
20,G1A C27U C46U C66U,-0.215
21,U2G G6U C27U A43C C66U A70U C71U,-0.441

row,Variant,yeast fitness (ln)
1,C27U C46U C66A A70G,-0.0605
2,G1A U2C A43C C66U A70G,-0.161
3,U2C G6A C27U C46U C66U A70G C71U,-0.0332
4,U2C A43C A70U C71U,-0.102
5,U2G G6A C27U A43C C66U A69G A70G,-0.3
6,G1A U2G G6U C27U A43C C66U A69G A70G C71U,-0.491
7,G1A U2G G6A C27U A43C C66U A69G A70U,-0.387
8,G1A U2G G6U C27U C46U C71U,-0.259
9,U2C G6A C27U C66A A69G A70G C71U,-0.0666
10,U2C A43C C66U A70U C71U,-0.424
11,G1A U2G G6A A43C A70U C71U,-0.309
12,G1A G6A C27U C46U C66A A70G,-0.285
13,G6U A43C C46U A70G C71U,-0.256
14,U2G G6U A43C C46U C66A A69G A70G C71U,-0.228
15,U2G G6A C66U A69G C71U,-0.217
16,G1A A43C C46U C66A A70U,-0.082
17,C27U A43C C46U A69G,-0.0156
18,G1A U2C C27U C46U C66U A70U C71U,-0.147
19,G6U C46U C66U A69G C71U,-0.594
20,G1A U2G G6A C27U C66U A69G A70U,-0.26
21,U2C G6A,0.0247
